According to ChEMBL document CHEMBL4145545, “Synthesis and structure-activity relationships of asymmetric dimeric β-carboline derivatives as potential antitumor agents” (Eur J Med Chem, 2018):
Active and inactive are the calls of the source. The rule behind the calls is not given here.

Assays:
Mus musculus [1] = assay: Neurotoxicity in Kunming mouse assessed as twitch at 5 to 500 mg/kg, ip observed continuously for first 2 hrs, intermittently for next 24 hrs and occasionally thereafter for 14 days; assay type: toxicity, organism-based; details: in vivo
Method in brief: (§1)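 SPF KM mice, 6-8 weeks, 19-22 g, fasted overnight with water available. Single i.p. dose, 5.0 to 500 mg kg-1 in 0.5% CMC-Na, 10 mice per group (5 male, 5 female). Observed for behaviour, neurotoxic signs and deaths, then killed on day 14 and heart, liver and kidneys inspected macroscopically. LD50 derived graphically.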

Sarcoma-180 [2] = assay: Antitumor activity against mouse Sarcoma 180 cells implanted in mouse assessed as tumor growth inhibition at 10 mg/kg, ip administered once per day for 7 consecutive days starting from 24 hrs post tumor inoculation and measured on day 21 post tumor inoculation relative to control; assay type: functional; details: Sarcoma-180, ip, read-out: TGI
Method in brief: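 Tumor cells were harvested from 7-day donor tumors, and 2×10^6 viable cells/mouse were injected s.c. in the armpit. Groups of 10 female mice received i.p. compound daily for 7 days, starting 24 h after inoculation. Controls were vehicle (negative) and CTX 30 mg/kg (positive). Body weight was recorded every 3 days. On day 21 tumors were excised and weighed, and inhibition was calculated as (C−T)/C×100 from mean tumor weights.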

Mus musculus [3] = assay: Neurotoxicity in Kunming mouse assessed as supination at 5 to 500 mg/kg, ip observed continuously for first 2 hrs, intermittently for next 24 hrs and occasionally thereafter for 14 days; assay type: toxicity, organism-based; details: in vivo; method in brief: as §1
ECa-109 cell line = assay: Cytotoxicity against human ECA109 cells assessed as cell growth inhibition after 24 hrs by MTT assay; assay type: functional, cell-based; details: ECa-109, 24 h
Method in brief: (§2)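 Cell lines grown to log phase in RPMI-1640 with 10% FBS, penicillin and streptomycin. About 10^5 cells/mL were plated and pre-incubated 24 h at 37 °C in 5% CO2. Compounds were given in DMSO, final ≤2% (v/v). MTT read-out was OD at 490 nm. Triplicate wells per concentration, each assay run ≥3 times. IC50 is 50% OD reduction versus untreated cells, calculated by the Logit method. Cisplatin was the reference.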

Mus musculus [4] = assay: Hepatotoxicity in Kunming mouse at 5 to 500 mg/kg, ip after 14 days by macroscopic method; assay type: toxicity, organism-based; details: in vivo, 336 h
[5] = Cytotoxicity against human BGC cells assessed as cell growth inhibition after 24 hrs by MTT assay; assay type: functional, cell-based; method in brief: as §2
Mus musculus [6] = assay: Nephrotoxicity in Kunming mouse at 5 to 500 mg/kg, ip after 14 days by macroscopic method; assay type: toxicity, organism-based; details: in vivo, 336 h
Mus musculus [7] = assay: Neurotoxicity in Kunming mouse assessed as tremble at 5 to 500 mg/kg, ip observed continuously for first 2 hrs, intermittently for next 24 hrs and occasionally thereafter for 14 days; assay type: toxicity, organism-based; details: in vivo; method in brief: as §1
HT-29 = assay: Cytotoxicity against human HT-29 cells assessed as cell growth inhibition after 24 hrs by MTT assay; assay type: functional, cell-based; details: HT-29, 24 h; method in brief: as §2
HepG2 = assay: Cytotoxicity against human HepG2 cells assessed as cell growth inhibition after 24 hrs by MTT assay; assay type: functional, cell-based; details: HepG2, 24 h; method in brief: as §2
Mus musculus [8] = assay: Cardiotoxicity in Kunming mouse at 5 to 500 mg/kg, ip after 14 days by macroscopic method; assay type: toxicity, organism-based; details: in vivo, 336 h
Mus musculus [9] = assay: Acute toxicity in ip dosed Kunming mouse assessed as death at higher dose up to 4 to 8 hrs; assay type: organism-based; details: in vivo; method in brief: as §1
A-375 = assay: Cytotoxicity against human A375 cells assessed as cell growth inhibition after 24 hrs by MTT assay; assay type: functional, cell-based; details: A-375, 24 h; method in brief: as §2
Mus musculus [10] = assay: Neurotoxicity in Kunming mouse assessed as jumping behavior at 5 to 500 mg/kg, ip observed continuously for first 2 hrs, intermittently for next 24 hrs and occasionally thereafter for 14 days; assay type: toxicity, organism-based; details: in vivo; method in brief: as §1
[11] = Acute toxicity in ip dosed Kunming mouse observed continuously for first 2 hrs, intermittently for next 24 hrs and occasionally thereafter for 14 days; assay type: organism-based; details: in vivo; method in brief: as §1
MCF7 = assay: Cytotoxicity against human MCF7 cells assessed as cell growth inhibition after 24 hrs by MTT assay; assay type: functional, cell-based; details: MCF7, 24 h; method in brief: as §2
[12] = tested on: Lewis lung carcinoma cell line; assay: Cytotoxicity against mouse LLC cells assessed as cell growth inhibition after 24 hrs by MTT assay; assay type: functional, cell-based; method in brief: as §2
SK-OV-3 = assay: Cytotoxicity against human SKOV3 cells assessed as cell growth inhibition after 24 hrs by MTT assay; assay type: functional, cell-based; details: SK-OV-3, 24 h; method in brief: as §2
769-P = assay: Cytotoxicity against human 769-P cells assessed as cell growth inhibition after 24 hrs by MTT assay; assay type: functional, cell-based; method in brief: as §2
Chorioallantoic membrane = assay: In vivo antiangiogenic activity in chicken embryo chorioallantoic membrane at 50 uM/disc after 48 hrs by microscopic method; assay type: functional, organism-based; details: Gallus gallus
Sarcoma-180 [13] = assay: Antitumor activity against mouse Sarcoma 180 cells implanted in mouse assessed as tumor growth inhibition at 30 mg/kg, ip administered once per day for 7 consecutive days starting from 24 hrs post tumor inoculation and measured on day 21 post tumor inoculation relative to control; assay type: functional; details: Sarcoma-180, ip, read-out: TGI
Method in brief: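 Tumour cells passaged in mice for 7 days, then 2 × 10^6 viable cells given s.c. into the armpit of female mice, 10 per group. […] CTX at 30 mg kg-1 as reference, vehicle as negative control. Body weight recorded every 3 days. Tumours excised and weighed on day 21. Inhibition = (C − T)/C × 100, using mean tumour weights.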

[14] = tested on: Lewis lung carcinoma cell line; assay: animal or person; details: Mus musculus, ip, read-out: TGI

| SMILES | IC50 (ECa-109 cell line) [µM] | IC50 [5] [µM] | IC50 (HT-29) [µM] | IC50 (HepG2) [µM] | IC50 (A-375) [µM] | IC50 (MCF7) [µM] | IC50 [12] [µM] | IC50 (SK-OV-3) [µM] | IC50 (769-P) [µM] | further results |
| --- | --- | --- | --- | --- | --- | --- | --- | --- | --- | --- |
| Cc1nccc2c3ccc(OCCCCn4c5ccccc5c5ccncc54)cc3n(CCCc3ccccc3)c12.Cl | 9.5 | 8.5 | 15.9 | 9.7 | 33.4 | 4.5 | 9.6 | 13.8 | 10.7 | Activity (Mus musculus [1]): Non-Toxic; inhibition in vivo at 10 mg/kg (Sarcoma-180 [2]): 33.5%; Activity (Mus musculus [3]): Non-Toxic; Activity (Mus musculus [4]): Non-Toxic; Activity (Mus musculus [6]): Non-Toxic; Activity (Mus musculus [7]): Non-Toxic; Activity (Mus musculus [8]): Non-Toxic; Activity (Mus musculus [9]): Toxic; Activity (Mus musculus [10]): Non-Toxic; LD50 at 14 days [11]: 50 mg/kg |
| CCCCn1c2cc(OCCCCCn3c4ccccc4c4ccncc43)ccc2c2ccnc(C)c21 | > 100 | > 100 | 32.6 | 65.1 | > 100 | 16.7 | > 100 | 65.1 | 31.1 |  |
| COc1ccc(/C=C\c2cc(OC)c(OC)c(OC)c2)cc1OP(=O)(O)O |  |  |  |  |  |  |  |  |  | Activity (Chorioallantoic membrane): Active |
| CCCCn1c2cc(OCCCCCCn3c4ccccc4c4ccncc43)ccc2c2ccnc(C)c21 | > 100 | > 100 | > 100 | 51.7 | 78.3 | > 100 | 46.1 | > 100 | > 100 |  |
| Cc1nccc2c3ccc(OCCCCCCn4c5ccccc5c5ccncc54)cc3n(CCCc3ccccc3)c12 | 12.6 | 11.2 | 16.2 | 12.1 | 37.1 | 8.5 | 28.2 | 76.4 | 13.1 |  |
| CCn1c2cc(OCCCCn3c4ccccc4c4ccncc43)ccc2c2ccnc(C)c21 | 37 | 41.5 | 37 | > 100 | 30.7 | 19.4 | 16.5 | 19.8 | 27.4 |  |
| Cc1nccc2c3ccc(OCCCCn4c5ccccc5c5ccnc(-c6cccnc6)c54)cc3n(CCCc3ccccc3)c12 | 12.9 | 4.2 | 11.2 | 10.7 | 18.9 | 29.8 | 9.4 | 22.9 | 7.2 |  |
| O=P1(N(CCCl)CCCl)NCCCO1 (stereo not given) [CYCLOPHOSPHAMIDE ANHYDROUS] |  |  |  |  |  |  |  |  |  | inhibition in vivo at 30 mg/kg (Sarcoma-180 [13]): 82.5%; inhibition in vivo at 30 mg/kg [14]: 80.7% |
| Cc1nccc2c3ccc(OCCCCn4c5ccccc5c5ccnc(-c6ccccc6Cl)c54)cc3n(CCCc3ccccc3)c12 | 18.4 | 12.4 | 20.2 | 14.4 | 3.9 | 5.9 | 10.1 | 22.9 | 21.9 |  |
| Cc1nccc2c3ccccc3n(CCCCCCOc3ccc4c5ccnc(C)c5n(CCCc5ccccc5)c4c3)c12 | 15.1 | 12.5 | 28.1 | 14.1 | 15.8 | 11.7 | 14.1 | 19.4 | 16.1 |  |
